Reference: ChEMBL document CHEMBL4152256, “Structure-activity relationship of new antimalarial 1-aryl-3-susbtituted propanol derivatives: Synthesis, preliminary toxicity profiling, parasite life cycle stage studies, target exploration, and targeted delivery” (Eur J Med Chem, 2018)

Assays:
[1] = Genotoxicity in Salmonella typhimurium TA1535 harboring pSK1002 assessed as survival at 0.031 mg/ml in absence of Sprague-Dawley rat liver S9 fraction after by SOS/umu assay relative to control; type: toxicity, organism-based; conditions: salmonella enterica subsp. enterica serovar typhimurium, read-out: Survival
[2] = Genotoxicity in Salmonella typhimurium TA1535 harboring pSK1002 assessed as umu gene induction at 0.031 mg/ml in presence of Sprague-Dawley rat liver S9 fraction after by SOS/umu assay relative to control; type: toxicity, organism-based; conditions: salmonella enterica subsp. enterica serovar typhimurium, read-out: FC
Plasmodium falciparum [3] = experiment: Antiplasmodial activity against chloroquine-sensitive Plasmodium falciparum 3D7 by [3H]-hypoxanthine incorporation assay; type: functional, organism-based; conditions: Plasmodium falciparum, 3D7
Outline: (§1)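 Blood-stage P. falciparum 3D7 and FCR-3 were tested by a modified [3H]-hypoxanthine incorporation assay. Chloroquine was the reference in all runs.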

[4] = Genotoxicity in Salmonella typhimurium TA1535 harboring pSK1002 assessed as survival at 0.125 mg/ml in absence of Sprague-Dawley rat liver S9 fraction after by SOS/umu assay relative to control; type: toxicity, organism-based; conditions: salmonella enterica subsp. enterica serovar typhimurium, read-out: Survival
[5] = Genotoxicity in Salmonella typhimurium TA1535 harboring pSK1002 assessed as survival at 0.063 mg/ml in presence of Sprague-Dawley rat liver S9 fraction after by SOS/umu assay relative to control; type: toxicity, organism-based; conditions: salmonella enterica subsp. enterica serovar typhimurium, read-out: Survival
[6] = Genotoxicity in Salmonella typhimurium TA1535 harboring pSK1002 assessed as survival at 0.016 mg/ml in presence of Sprague-Dawley rat liver S9 fraction after by SOS/umu assay relative to control; type: toxicity, organism-based; conditions: salmonella enterica subsp. enterica serovar typhimurium, read-out: Survival
[7] = Genotoxicity in Salmonella typhimurium TA1535 harboring pSK1002 assessed as survival at 0.063 mg/ml in absence of Sprague-Dawley rat liver S9 fraction after by SOS/umu assay relative to control; type: toxicity, organism-based; conditions: salmonella enterica subsp. enterica serovar typhimurium, read-out: Survival
[8] = Genotoxicity in Salmonella typhimurium TA1535 harboring pSK1002 assessed as survival at 0.008 mg/ml in absence of Sprague-Dawley rat liver S9 fraction after by SOS/umu assay relative to control; type: toxicity, organism-based; conditions: salmonella enterica subsp. enterica serovar typhimurium, read-out: Survival
[9] = Genotoxicity in Salmonella typhimurium TA1535 harboring pSK1002 assessed as umu gene induction at 0.008 mg/ml in absence of Sprague-Dawley rat liver S9 fraction after by SOS/umu assay relative to control; type: toxicity, organism-based; conditions: salmonella enterica subsp. enterica serovar typhimurium, read-out: FC
[10] = Genotoxicity in Salmonella typhimurium TA1535 harboring pSK1002 assessed as survival at 0.125 mg/ml in presence of Sprague-Dawley rat liver S9 fraction after by SOS/umu assay relative to control; type: toxicity, organism-based; conditions: salmonella enterica subsp. enterica serovar typhimurium, read-out: Survival
[11] = Selectivity index, ratio of CC50 for human HepG2A16 cells by MTT assay to IC50 for multidrug-resistant Plasmodium falciparum FCR-3; type: toxicity; conditions: HepG2A16 cells, read-out: Ratio CC50/IC50
Outline: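 HepG2-A16 human hepatoma cells were tested by MTT viability assay to give CC50. Blood-stage activity was measured against the multidrug-resistant P. falciparum FCR-3 strain by [3H]-hypoxanthine incorporation to give IC50. SI = CC50 HepG2 / FCR-3 IC50.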

[12] = Genotoxicity in Salmonella typhimurium TA1535 harboring pSK1002 assessed as umu gene induction at 0.063 mg/ml in presence of Sprague-Dawley rat liver S9 fraction after by SOS/umu assay relative to control; type: toxicity, organism-based; conditions: salmonella enterica subsp. enterica serovar typhimurium, read-out: FC
[13] = Genotoxicity in Salmonella typhimurium TA1535 harboring pSK1002 assessed as survival at 0.008 mg/ml in presence of Sprague-Dawley rat liver S9 fraction after by SOS/umu assay relative to control; type: toxicity, organism-based; conditions: salmonella enterica subsp. enterica serovar typhimurium, read-out: Survival
Plasmodium falciparum [14] = experiment: Antiplasmodial activity against multidrug-resistant Plasmodium falciparum FCR-3 by [3H]-hypoxanthine incorporation assay; type: functional, organism-based, FCR-3/Gambia; conditions: Plasmodium falciparum, FCR-3/Gambia; outline: as §1
[15] = Genotoxicity in Salmonella typhimurium TA1535 harboring pSK1002 assessed as umu gene induction at 0.004 mg/ml in presence of Sprague-Dawley rat liver S9 fraction after by SOS/umu assay relative to control; type: toxicity, organism-based; conditions: salmonella enterica subsp. enterica serovar typhimurium, read-out: FC
[16] = Genotoxicity in Salmonella typhimurium TA1535 harboring pSK1002 assessed as umu gene induction at 0.016 mg/ml in presence of Sprague-Dawley rat liver S9 fraction after by SOS/umu assay relative to control; type: toxicity, organism-based; conditions: salmonella enterica subsp. enterica serovar typhimurium, read-out: FC
[17] = Genotoxicity in Salmonella typhimurium TA1535 harboring pSK1002 assessed as survival at 0.016 mg/ml in absence of Sprague-Dawley rat liver S9 fraction after by SOS/umu assay relative to control; type: toxicity, organism-based; conditions: salmonella enterica subsp. enterica serovar typhimurium, read-out: Survival
[18] = Genotoxicity in Salmonella typhimurium TA1535 harboring pSK1002 assessed as umu gene induction at 0.008 mg/ml in presence of Sprague-Dawley rat liver S9 fraction after by SOS/umu assay relative to control; type: toxicity, organism-based; conditions: salmonella enterica subsp. enterica serovar typhimurium, read-out: FC
[19] = Genotoxicity in Salmonella typhimurium TA1535 harboring pSK1002 assessed as umu gene induction at 0.001 mg/ml in presence of Sprague-Dawley rat liver S9 fraction after by SOS/umu assay relative to control; type: toxicity, organism-based; conditions: salmonella enterica subsp. enterica serovar typhimurium, read-out: FC
[20] = Genotoxicity in Salmonella typhimurium TA1535 harboring pSK1002 assessed as survival at 0.001 mg/ml in absence of Sprague-Dawley rat liver S9 fraction after by SOS/umu assay relative to control; type: toxicity, organism-based; conditions: salmonella enterica subsp. enterica serovar typhimurium, read-out: Survival
[21] = Cytotoxicity against human HepG2A16 cells by MTT assay; type: cell-based; conditions: HepG2A16 cells
Outline: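 MTT viability assay on HepG2-A16 cells, giving CC50 values.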

[22] = Genotoxicity in Salmonella typhimurium TA1535 harboring pSK1002 assessed as umu gene induction at 0.004 mg/ml in absence of Sprague-Dawley rat liver S9 fraction after by SOS/umu assay relative to control; type: toxicity, organism-based; conditions: salmonella enterica subsp. enterica serovar typhimurium, read-out: FC
[23] = Genotoxicity in Salmonella typhimurium TA1535 harboring pSK1002 assessed as umu gene induction at 0.002 mg/ml in absence of Sprague-Dawley rat liver S9 fraction after by SOS/umu assay relative to control; type: toxicity, organism-based; conditions: salmonella enterica subsp. enterica serovar typhimurium, read-out: FC
[24] = Genotoxicity in Salmonella typhimurium TA1535 harboring pSK1002 assessed as umu gene induction at 0.016 mg/ml in absence of Sprague-Dawley rat liver S9 fraction after by SOS/umu assay relative to control; type: toxicity, organism-based; conditions: salmonella enterica subsp. enterica serovar typhimurium, read-out: FC
[25] = Genotoxicity in Salmonella typhimurium TA1535 harboring pSK1002 assessed as umu gene induction at 0.002 mg/ml in presence of Sprague-Dawley rat liver S9 fraction after by SOS/umu assay relative to control; type: toxicity, organism-based; conditions: salmonella enterica subsp. enterica serovar typhimurium, read-out: FC
[26] = Genotoxicity in Salmonella typhimurium TA1535 harboring pSK1002 assessed as survival at 0.002 mg/ml in presence of Sprague-Dawley rat liver S9 fraction after by SOS/umu assay relative to control; type: toxicity, organism-based; conditions: salmonella enterica subsp. enterica serovar typhimurium, read-out: Survival
[27] = Genotoxicity in Salmonella typhimurium TA1535 harboring pSK1002 assessed as umu gene induction at 0.063 mg/ml in absence of Sprague-Dawley rat liver S9 fraction after by SOS/umu assay relative to control; type: toxicity, organism-based; conditions: salmonella enterica subsp. enterica serovar typhimurium, read-out: FC
[28] = Genotoxicity in Salmonella typhimurium TA1535 harboring pSK1002 assessed as survival at 0.004 mg/ml in absence of Sprague-Dawley rat liver S9 fraction after by SOS/umu assay relative to control; type: toxicity, organism-based; conditions: salmonella enterica subsp. enterica serovar typhimurium, read-out: Survival
[29] = Genotoxicity in Salmonella typhimurium TA1535 harboring pSK1002 assessed as umu gene induction at 0.125 mg/ml in absence of Sprague-Dawley rat liver S9 fraction after by SOS/umu assay relative to control; type: toxicity, organism-based; conditions: salmonella enterica subsp. enterica serovar typhimurium, read-out: FC

Structure (SMILES) | viability at 0.031 mg/ml [1] [%] | fold induction at 0.031 mg/ml [2] | IC50 (Plasmodium falciparum [3]) [µM] | viability at 0.125 mg/ml [4] [%] | viability at 0.063 mg/ml [5] [%] | viability at 0.016 mg/ml [6] [%] | viability at 0.063 mg/ml [7] [%] | viability at 0.008 mg/ml [8] [%] | fold induction at 0.008 mg/ml [9] | viability at 0.125 mg/ml [10] [%] | selectivity ratio [11] | fold induction at 0.063 mg/ml [12] | viability at 0.008 mg/ml [13] [%] | IC50 (Plasmodium falciparum [14]) [µM] | fold induction at 0.004 mg/ml [15] | fold induction at 0.016 mg/ml [16] | viability at 0.016 mg/ml [17] [%] | fold induction at 0.008 mg/ml [18] | fold induction at 0.001 mg/ml [19] | viability at 0.001 mg/ml [20] [%] | other results
OC(CCN1CCN(c2ccccc2C(F)(F)F)CC1)c1ccc(F)cc1 (stereo not drawn) | 95.5 | 1 | 1.01 | 25.4 | 89 | 87.9 | 28.6 | 98.3 | 0.8 | 21.3 | 1 | 0.8 | 96.1 | 1.69 | 1.1 | 0.9 | 99.8 | 1 | 1.1 | 111 | CC50 [21]: 1.35 µM; fold induction at 0.004 mg/ml [22]: 0.9; fold induction at 0.002 mg/ml [23]: 0.8; fold induction at 0.016 mg/ml [24]: 0.8; fold induction at 0.002 mg/ml [25]: 1; viability at 0.002 mg/ml [26]: 90.4%; fold induction at 0.063 mg/ml [27]: 1.3; viability at 0.004 mg/ml [28]: 107%; fold induction at 0.125 mg/ml [29]: 1.2
OC(CCN1CC=C(c2ccc(F)cc2)CC1)c1ccc2c(c1)OCO2 (stereo not drawn) | 113 | 0.7 | 17.4 | 116 | 105 | 92 | 96.6 | 128 | 0.7 | 99.6 | 97 | 0.9 | 96 | 1.7 | 0.9 | 1 | 92.5 | 1 | 0.7 | 131 | CC50 [21]: 165 µM; fold induction at 0.004 mg/ml [22]: 0.8; fold induction at 0.002 mg/ml [23]: 0.8; fold induction at 0.016 mg/ml [24]: 0.9; fold induction at 0.002 mg/ml [25]: 1; viability at 0.002 mg/ml [26]: 108%; fold induction at 0.063 mg/ml [27]: 0.9; viability at 0.004 mg/ml [28]: 114%; fold induction at 0.125 mg/ml [29]: 0.8
